Measurements as given in ChEMBL document CHEMBL3632559, “α-Halogenated oxaphosphinanes: Synthesis, unexpected reactions and evaluation as inhibitors of cancer cell proliferation” (Eur J Med Chem, 2015).

Key:
MDA-MB-231 = assay: Antiproliferative activity against human MDA-MB-231 cells after 72 hrs by MTT assay; type: functional, cell-based
MDA-MB-435 [1] = assay: Antiproliferative activity against human MDA-MB-435 cells after 72 hrs by MTT assay; type: functional, cell-based; conditions: MDA-MB-435, 72 h
[2] = Antiproliferative activity against mouse B16F10 cells after 72 hrs by MTT assay; type: functional, cell-based; conditions: B16-F10, 72 h
Caco-2 = assay: Antiproliferative activity against human Caco2 cells after 72 hrs by MTT assay; type: functional, cell-based
[3] = Antiproliferative activity against human HuH7 cells after 72 hrs by MTT assay; type: functional, cell-based; conditions: Huh-7, 72 h
DU-145 = assay: Antiproliferative activity against human DU145 cells after 72 hrs by MTT assay; type: functional, cell-based
[4] = Antimigratory activity in mouse B16F10 cells after 24 hrs by fibronectin-coated boyden chamber assay; type: functional, cell-based; conditions: b16-f10
In short: (§1)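 Boyden chamber inserts were coated overnight with laminin, fibronectin or vitronectin (human plasma), PBS-washed and blocked 1 h with 0.5% BSA. Cells in DMEM/0.1% BSA were placed in the upper compartment for 24 h with or without compound. Non-migrating cells were wiped off; lower-side cells were methanol-fixed, crystal violet-stained and counted. Run in triplicate. Ki came from Hill fit of dose-log response curves.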

[5] = Antimigratory activity in mouse B16F10 cells after 24 hrs by laminin-coated boyden chamber assay; type: functional, cell-based; conditions: b16-f10; in short: as §1
[6] = Antimigratory activity in mouse B16F10 cells after 24 hrs by vitronectin-coated boyden chamber assay; type: functional, cell-based; conditions: b16-f10; in short: as §1
[7] = Antiinvasive activity in mouse B16F10 cells after 24 hrs by matrigel assay in presence of HGF; type: functional, cell-based; conditions: b16-f10
In short: (§2)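 Boyden chamber inserts loaded with Matrigel diluted 33-fold in PBS, with HGF in the lower chamber. Cells resuspended in DMEM with 0.1% BSA were plated in the upper compartment and incubated 24 h with or without compound. Cells on the lower membrane surface were methanol-fixed, crystal violet-stained and counted. % Inh was computed against untreated migration. Run in triplicate. EC50/Ki were obtained by Hill fit of dose-log response curves.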

MDA-MB-435 [8] = assay: Antimigratory activity in human MDA-MB-435 cells after 24 hrs by fibronectin-coated boyden chamber assay; type: functional, cell-based; in short: as §1
MDA-MB-435 [9] = assay: Antimigratory activity in human MDA-MB-435 cells after 24 hrs by laminin-coated boyden chamber assay; type: functional, cell-based; in short: as §1
MDA-MB-435 [10] = assay: Antimigratory activity in human MDA-MB-435 cells after 24 hrs by vitronectin-coated boyden chamber assay; type: functional, cell-based; in short: as §1
MDA-MB-435 [11] = assay: Antiinvasive activity in human MDA-MB-435 cells after 24 hrs by matrigel assay in presence of HGF; type: functional, cell-based; conditions: read-out: Ki; in short: as §2
[12] = Cytotoxicity against mouse B16F10 cells; type: cell-based; conditions: b16-f10
MDA-MB-435 [13] = assay: Cytotoxicity against human MDA-MB-435 cells; type: cell-based
[14] = Homo sapiens, MDA-MB-231, 72 h, read-out: IC50
[15] = Homo sapiens, Caco-2, 72 h, read-out: IC50
[16] = Homo sapiens, DU-145, 72 h, read-out: IC50

Row | IC50 (MDA-MB-231; [14]) [µM] | IC50 (MDA-MB-435 [1]) [µM] | IC50 (Caco-2; [15]) [µM] | IC50 (DU-145; [16]) [µM] | EC50 (MDA-MB-435 [11]) [µM] | IC50 (MDA-MB-231; mda-mb-231) | IC50 (Caco-2; caco-2) | IC50 (DU-145; du-145) | SMILES | IC50 [2] [µM] | IC50 [3] [µM] | Ki [4] [µM] | Ki [5] [µM] | Ki [6] [µM] | Ki [7] [µM] | Ki (MDA-MB-435 [8]) [µM] | Ki (MDA-MB-435 [9]) [µM] | Ki (MDA-MB-435 [10]) [µM] | Activity [12] | Activity (MDA-MB-435 [13])
1 | 0.445 | 0.0002 | 24.7 | 0.102 | 0.013 | – | – | – | O=[P@@]1(c2ccccc2)O[C@H](COCc2ccccc2)[C@@H](OCc2ccccc2)[C@H](OCc2ccccc2)[C@@H]1Br | 0.0046 | 0.0116 | 0.046 | 0.01 | 0.021 | 0.017 | 0.039 | 0.034 | 0.046 | – | –
2 | 0.286 | 0.00052 | 28.4 | 0.116 | – | – | – | – | O=[P@]1(c2ccccc2)C=C(OCc2ccccc2)[C@H](OCc2ccccc2)[C@@H](COCc2ccccc2)O1 | 0.0044 | 0.0375 | – | – | – | – | – | – | – | – | –
3 | 0.432 | 0.00035 | 29.5 | 0.0865 | 0.03 | – | – | – | O=[P@@]1(c2ccccc2)O[C@H](COCc2ccccc2)[C@@H](OCc2ccccc2)[C@H](OCc2ccccc2)[C@H]1Br | 0.0038 | 0.0158 | 0.03 | 0.02 | 0.05 | 0.032 | 0.028 | 0.042 | 0.078 | – | –
4 | – | – | – | – | 0.036 | – | – | – | O=[P@@]1(c2ccccc2)O[C@H](COCc2ccccc2)[C@@H](OCc2ccccc2)[C@H](OCc2ccccc2)[C@@H]1Cl | – | – | 0.049 | 0.019 | 0.034 | 0.035 | 0.028 | 0.023 | 0.041 | – | –
5 | – | 0.00145 | – | – | 0.031 | Not Active | Not Active | Not Active | O=[P@@]1(c2ccccc2)O[C@H](COCc2ccccc2)[C@@H](OCc2ccccc2)[C@H](OCc2ccccc2)[C@H]1F | 0.0017 | 0.0121 | 0.022 | 0.016 | 0.04 | 0.033 | 0.028 | 0.034 | 0.066 | – | –
6 | 0.466 | 0.00055 | 20.5 | 0.215 | 0.028 | – | – | – | O=[P@@]1(c2ccccc2)O[C@H](COCc2ccccc2)[C@@H](OCc2ccccc2)[C@H](OCc2ccccc2)[C@@H]1I | 0.0077 | 0.229 | 0.016 | 0.017 | 0.044 | 0.029 | 0.029 | 0.025 | 0.043 | – | –
7 | 0.478 | 0.0003 | 28.6 | 0.104 | 0.035 | – | – | – | O=[P@@]1(c2ccccc2)O[C@H](COCc2ccccc2)[C@@H](OCc2ccccc2)[C@H](OCc2ccccc2)[C@H]1I | 0.004 | 0.013 | 0.02 | 0.016 | 0.035 | 0.037 | 0.028 | 0.023 | 0.101 | Toxic | Toxic
8 | 0.359 | 0.0016 | 24.8 | 0.226 | 0.035 | – | – | – | O=[P@@]1(c2ccccc2)O[C@H](COCc2ccccc2)[C@@H](OCc2ccccc2)[C@H](OCc2ccccc2)[C@H]1Cl | 0.0077 | 1.17 | 0.018 | 0.013 | 0.38 | 0.037 | 0.036 | 0.032 | 0.052 | Toxic | Toxic
